Assay results published in ChEMBL document CHEMBL2401732, “Evaluation of adenine as scaffold for the development of novel P2X3 receptor antagonists” (Eur J Med Chem, 2013).
Residue numbers refer to the chain shown, from its start. Active and inactive are the calls of the source. No cut-off for these calls is given here.

Legend:
[1] = target: T1, P2X purinoceptor 3 (Rattus norvegicus) (UniProt P49654); assay: Antagonist activity at rat recombinant P2X3 receptor expressed in HEK293T cells assessed as desensitization of alpha,beta-methyleneATP-induced current at 100 uM after 20 secs by patch clamp technique; type: cell-based; conditions: HEK-293T
T1 sequence (whole entry): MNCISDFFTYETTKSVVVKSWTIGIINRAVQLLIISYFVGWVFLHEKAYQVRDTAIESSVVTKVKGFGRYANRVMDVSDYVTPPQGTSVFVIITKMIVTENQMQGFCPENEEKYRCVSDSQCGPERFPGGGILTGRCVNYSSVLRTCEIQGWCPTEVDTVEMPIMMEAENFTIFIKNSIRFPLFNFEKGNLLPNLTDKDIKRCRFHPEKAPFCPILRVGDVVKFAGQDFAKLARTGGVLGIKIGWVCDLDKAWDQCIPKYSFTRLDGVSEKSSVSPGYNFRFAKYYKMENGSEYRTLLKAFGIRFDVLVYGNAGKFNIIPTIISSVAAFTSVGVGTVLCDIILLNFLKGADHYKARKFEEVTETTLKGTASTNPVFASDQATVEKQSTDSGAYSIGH
In short: (§1)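 HEK 293T cells transiently co-transfected by calcium phosphate with pEGFP and pcDNA3-P2X3 (rat or human, 1:1), used 24 or 48 h later. GFP-positive cells whole-cell clamped at -60 mV, room temperature, CsCl pipette solution, HEPES-buffered bath pH 7.4. Control response averaged over ≥3 pulses of 100 μM α,β-meATP (2 s, 5 min apart). Compound applied 20 s before agonist. Screening at 100 μM, then 100–0.3 μM. Peak % inhibition computed; Hill fits of dose–inhibition data, n = 6–14 cells.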

[2] = target: T1, P2X purinoceptor 3 (Rattus norvegicus); assay: Antagonist activity at rat recombinant P2X3 receptor expressed in HEK293T cells assessed as desensitization of alpha,beta-methyleneATP-induced current at 10 uM after 20 secs by patch clamp technique; type: cell-based; conditions: HEK-293T; in short: as §1
[3] = target: T1, P2X purinoceptor 3 (Rattus norvegicus); assay: Antagonist activity at rat recombinant P2X3 receptor expressed in HEK293T cells assessed as desensitization of alpha,beta-methyleneATP-induced current at 1 uM after 20 secs by patch clamp technique; type: cell-based; conditions: HEK-293T; in short: as §1
[4] = target: T1, P2X purinoceptor 3 (Rattus norvegicus); assay: Antagonist activity at rat recombinant P2X3 receptor expressed in HEK293T cells assessed as desensitization of alpha,beta-methyleneATP-induced current at 0.3 uM after 20 secs by patch clamp technique; type: cell-based; conditions: HEK-293T; in short: as §1
P2X purinoceptor 3 = target: T2, P2X purinoceptor 3 (Rattus norvegicus, UniProt P49654); assay: Antagonist activity at rat recombinant P2X3 receptor expressed in HEK293T cells assessed as desensitization of alpha,beta-methyleneATP-induced current after 20 secs by patch clamp technique; type: cell-based, HEK-293T; in short: as §1
T2 sequence (P49654 whole entry): T1 sequence (whole entry)

[5] = target: T1, P2X purinoceptor 3 (Rattus norvegicus); assay: Antagonist activity at rat recombinant P2X3 receptor expressed in HEK293T cells assessed as desensitization of alpha,beta-methyleneATP-induced current at 100 uM after 6 mins of compound wash out by patch clamp technique; type: cell-based; conditions: HEK-293T
In short: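 Rat P2X3 in transfected HEK 293T cells, whole-cell clamp at -60 mV. After 20 s compound application and a 2 s pulse of 100 μM α,β-meATP, the cell was washed for 6 min. Recovery was assessed as the peak current to a repeat agonist pulse, compared with the control peak.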

[6] = target: T1, P2X purinoceptor 3 (Rattus norvegicus); assay: Antagonist activity at rat recombinant P2X3 receptor expressed in HEK293T cells assessed as desensitization of alpha,beta-methyleneATP-induced current at 100 uM after 20 secs by patch clamp technique relative to control; type: cell-based; design: scale not given: the % may be the effect or the level left; conditions: HEK-293T; in short: as §1
[7] = target: T3, P2X purinoceptor 3 (Homo sapiens) (UniProt P56373); assay: Antagonist activity at human recombinant P2X3 receptor expressed in HEK293T cells assessed as desensitization of alpha,beta-methyleneATP-induced current at 100 uM after 20 secs by patch clamp technique; type: cell-based; conditions: HEK-293T, 1 uM, in the assay text read “at 1 uM” for “at 100 uM”; in short: as §1
T3 sequence (whole entry): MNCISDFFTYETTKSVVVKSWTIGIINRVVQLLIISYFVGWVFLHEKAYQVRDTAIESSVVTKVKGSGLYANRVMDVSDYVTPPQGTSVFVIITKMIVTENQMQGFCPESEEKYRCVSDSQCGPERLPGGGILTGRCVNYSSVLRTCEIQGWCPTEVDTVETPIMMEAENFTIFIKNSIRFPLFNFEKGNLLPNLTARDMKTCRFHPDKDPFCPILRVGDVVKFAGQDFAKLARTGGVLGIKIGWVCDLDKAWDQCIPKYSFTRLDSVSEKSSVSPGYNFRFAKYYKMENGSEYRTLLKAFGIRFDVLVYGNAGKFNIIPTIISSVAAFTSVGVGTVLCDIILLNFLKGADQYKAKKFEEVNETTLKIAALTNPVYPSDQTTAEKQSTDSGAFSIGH

[8] = target: T4, P2X purinoceptor 3 (Mus musculus) (UniProt Q3UR32); assay: Antagonist activity at P2X3 receptor in C57Bl/6 wild type mouse trigeminal ganglion sensory neurons assessed as desensitization of alpha,beta-methyleneATP-induced current at 1 uM after 20 secs by patch clamp technique; type: tissue-based
T4 sequence (whole entry): T1 sequence (whole entry) with L144R, R202K, A377T
In short: (§2)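 Native P2X3 in trigeminal ganglion neurons from C57Bl/6 mice (P10–14), dissociated with trypsin/collagenase/DNAse at 37 °C for 12 min and cultured 24 h. Small/medium neurons whole-cell voltage clamped at -60 mV, room temperature. Pipette KCl-based with ATP–Mg/GTP–Li, pH 7.2. Compound superfused 20 s, then 2 s pulse of 100 μM α,β-meATP. % inhibition = 100×(1−I2/I1) from peak currents.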

[9] = target: T4, P2X purinoceptor 3 (Mus musculus); assay: Antagonist activity at P2X3 receptor in C57Bl/6 wild type mouse trigeminal ganglion sensory neurons assessed as desensitization of alpha,beta-methyleneATP-induced current at 100 uM after 20 secs by patch clamp technique; type: tissue-based; in short: as §2

Row | Structure (SMILES) | inhibition [1] | inhibition [2] | inhibition [3] | inhibition [4] | IC50 (P2X purinoceptor 3) | also measured
1 | CNc1nc(N)nc2c1ncn2Cc1cc(OC)c(OC)cc1C(C)C | 71% |  |  |  |  | 
2 | COc1cc(C(C)C)c(Cn2cnc3nc(N)nc(N)c32)cc1I |  | 43% |  |  |  | 
3 | COc1cc(C(C)C)c(Cn2cnc3c(NC4CCCC4)nc(N)nc32)cc1I | 58% | 60% | 51% | 45% |  | 
4 | COc1cc(Cn2cnc3nc(N)nc(N)c32)c(C(C)C)cc1OC | 23% |  |  |  |  | 
5 | COc1cc(Cn2cnc3c(N)nc(N)nc32)c(C(C)C)cc1OC | 82% | 36% | 8% |  | 18.6 µM | Activity [5]: inactive
6 | COc1cc(C(C)C)c(Cn2cnc3c(OC)nc(N)nc32)cc1I | 50% |  |  |  |  | 
7 | COc1cc(Cn2cnc3c(Cl)nc(N)nc32)c(C(C)C)cc1OC | 27% |  |  |  |  | Activity [6]: 6%
8 | COc1cc(C(C)C)c(Cn2cnc3c(N)nc(N)nc32)cc1I | 93% | 78% | 35% | 23% | 2.23 µM | 
9 | CNc1nc(N)nc2c1ncn2Cc1cc(I)c(OC)cc1C(C)C | 98% | 76% | 41% | 22% | 1.74 µM | inhibition [7]: 29%; inhibition [8]: 37%; Activity [5]: inactive; inhibition [9]: Active
10 | COc1cc(Cn2cnc3nc(N)nc(Cl)c32)c(C(C)C)cc1OC | 19% |  |  |  |  | 
